Reference: ChEMBL document CHEMBL1152646, “Synthesis, molecular docking and biological evaluation of metronidazole derivatives as potent Helicobacter pylori urease inhibitors” (Bioorg Med Chem, 2009)
Active and inactive are the calls of the source. The rule behind the calls is not given here.

Columns and labels:
[1] = target: Urease subunit alpha/Urease subunit beta (Helicobacter pylori (strain ATCC 700392 / 26695) (Campylobacterpylori), UniProt P69996); assay: Inhibition of Helicobacter pylori ATCC 43504 urease assessed as ammonia production after 3 hrs by indophenol method
Outline: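 Crude urease came from H. pylori grown 24 h at 37 °C, microaerobic, in brucella broth with 10% heat-inactivated horse serum. Cells were PBS-washed, frozen at -80 °C, sonicated 60 s in water with protease inhibitors, and mixed 1:1 with glycerol. Enzyme (4 U) and compound were preincubated at room temperature. Percent inhibition was screened at 1 mM; IC50 came from dose–response curves (≥3 experiments, mean S.D.).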

[2] = target: Urease subunit alpha/Urease subunit beta (Helicobacter pylori (strain ATCC 700392 / 26695) (Campylobacterpylori)) (UniProt P69996+P14916); assay: Inhibition of Helicobacter pylori ATCC 43504 urease assessed as ammonia production at 1 mM after 3 hrs by indophenol method
Outline: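 Crude urease from H. pylori ATCC 43504 grown 24 h at 37 °C microaerobically in brucella broth with 10% heat-inactivated horse serum; cells PBS-washed, stored at -80 °C, sonicated 60 s in water with protease inhibitors, extract mixed 1:1 with glycerol. Enzyme (4 U) preincubated 3 h at room temperature with compound; ammonia measured by indophenol method; percent inhibition.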

Urease subunit alpha/Urease subunit beta (Helicobacter pylori (strain ATCC 700392 / 26695) (Campylobacterpylori)), sequence (P14916 whole entry, looked up): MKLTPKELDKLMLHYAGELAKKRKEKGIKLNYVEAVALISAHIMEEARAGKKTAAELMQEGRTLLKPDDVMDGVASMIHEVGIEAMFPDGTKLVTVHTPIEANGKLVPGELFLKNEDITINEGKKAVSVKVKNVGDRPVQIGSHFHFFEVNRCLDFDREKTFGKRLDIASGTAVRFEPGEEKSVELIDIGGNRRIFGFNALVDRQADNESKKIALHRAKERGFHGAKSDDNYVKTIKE
Urease subunit alpha/Urease subunit beta (Helicobacter pylori (strain ATCC 700392 / 26695) (Campylobacterpylori)), sequence (P69996 whole entry, looked up): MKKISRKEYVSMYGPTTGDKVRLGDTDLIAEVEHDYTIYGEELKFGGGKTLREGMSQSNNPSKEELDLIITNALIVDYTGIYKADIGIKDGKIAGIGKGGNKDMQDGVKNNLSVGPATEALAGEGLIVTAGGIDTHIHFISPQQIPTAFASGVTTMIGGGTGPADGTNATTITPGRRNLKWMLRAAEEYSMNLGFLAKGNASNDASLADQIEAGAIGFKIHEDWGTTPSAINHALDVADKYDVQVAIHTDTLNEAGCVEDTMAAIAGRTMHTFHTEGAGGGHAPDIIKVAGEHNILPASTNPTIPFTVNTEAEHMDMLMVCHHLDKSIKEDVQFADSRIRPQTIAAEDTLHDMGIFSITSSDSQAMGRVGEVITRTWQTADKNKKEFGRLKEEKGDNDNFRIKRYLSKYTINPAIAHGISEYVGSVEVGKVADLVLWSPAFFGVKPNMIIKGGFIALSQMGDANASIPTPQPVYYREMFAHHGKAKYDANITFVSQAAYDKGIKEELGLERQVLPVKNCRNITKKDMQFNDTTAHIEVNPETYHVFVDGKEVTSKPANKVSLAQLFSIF
Urease subunit alpha/Urease subunit beta, sequence (P69996 whole entry): as the sequence (P69996 whole entry, looked up) above
Urease subunit alpha/Urease subunit beta, sequence (P14916 whole entry, further chain): as the sequence (P14916 whole entry, looked up) above

| SMILES | IC50 [1] [µM] | inhibition [2] |
| --- | --- | --- |
| Cc1ncc([N+](=O)[O-])n1CCOC(=O)c1cc(Br)ccc1OCCn1c([N+](=O)[O-])cnc1C | 26 | 93.9% |
| Cc1ccc(OCCn2c([N+](=O)[O-])cnc2C)c(C(=O)OCCn2c([N+](=O)[O-])cnc2C)c1 |  | 48.4% |
| Cc1ccc(C(=O)O)c(OCCn2c([N+](=O)[O-])cnc2C)c1 |  | inactive |
| Cc1ncc([N+](=O)[O-])n1CCOc1c(Cl)cc(Cl)cc1C(=O)O |  | 56.8% |
| Cc1ncc([N+](=O)[O-])n1CCOc1cc(N)ccc1C(=O)O |  | 38.3% |
| Cc1ncc([N+](=O)[O-])n1CCOc1c(I)cc(I)cc1C(=O)O |  | 53.9% |
| Cc1ncc([N+](=O)[O-])n1CCO |  | inactive |
| Cc1ncc([N+](=O)[O-])n1CCOC(=O)c1ccc(Cl)cc1OCCn1c([N+](=O)[O-])cnc1C |  | 82.2% |
| Cc1ncc([N+](=O)[O-])n1CCOC(=O)c1cc(S(=O)(=O)O)ccc1OCCn1c([N+](=O)[O-])cnc1C |  | 61.2% |
| Cc1ncc([N+](=O)[O-])n1CCOC(=O)c1cc(I)ccc1OCCn1c([N+](=O)[O-])cnc1C |  | 78.7% |
| Cc1ncc([N+](=O)[O-])n1CCOc1c(Br)cc(Br)cc1C(=O)O |  | 56.1% |
| Cc1cccc(C(=O)OCCn2c([N+](=O)[O-])cnc2C)c1OCCn1c([N+](=O)[O-])cnc1C |  | 42.1% |
| Cc1ccc(S(=O)(=O)OCCn2c([N+](=O)[O-])cnc2C)cc1 |  | 78.1% |
| Cc1ccc(C(=O)OCCn2c([N+](=O)[O-])cnc2C)c(OCCn2c([N+](=O)[O-])cnc2C)c1 |  | 38.3% |
| Cc1ncc([N+](=O)[O-])n1CCOC(=O)c1cc(Cl)ccc1OCCn1c([N+](=O)[O-])cnc1C | 12 | 95.3% |
